An excerpt weighted towards active compounds, which were near 2.2% of everything screened.
dFosB act – activators of delta FosB homodimer, primary screen, biochemical, fluorescence polarization, TAMRA-CDK5 oligo, single point | Protein FosB (Mus musculus), P13346 | purified delta FosB; percent of positive-control signal above neutral wells | activation, % at 25 µM | actives 0.99% (n = 340,000) | AID 493131, 2011;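 active means mean activation above about 17%, with every replicate also reaching it, limit read from the data, passing the limit was not always enough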
FGF22 binding – binders of human FGF22 protein, primary screen, FGF22 synaptogenesis inhibitor project, biophysical, thermal shift, single point | Fibroblast growth factor 22 (Homo sapiens), Q9HCT0 | recombinant FGF22 thermal shift, SYPRO orange fluorescence; percent of sucrose octasulfate shift, DMSO zero | activity (Tm shift, normalised), % at 9.99 µM | actives 1.5% (n = 340,000);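 active means mean Tm shift, scaled 0 neutral to 100 positive control, at about 1.3% or above, every replicate too, limit read from the data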
Target sequence (Q9HCT0 whole entry, looked up): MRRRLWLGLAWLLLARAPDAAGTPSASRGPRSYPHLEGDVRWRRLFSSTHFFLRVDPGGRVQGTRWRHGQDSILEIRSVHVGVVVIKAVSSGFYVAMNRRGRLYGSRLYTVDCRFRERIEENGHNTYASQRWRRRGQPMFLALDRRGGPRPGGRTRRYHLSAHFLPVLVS
CFTR F508del cor – F508del CFTR correction, initial screen, CFBE line, single point | activity (quench increase), % at 7.58 µM | CFBE cells, YFP halide quenching; stimulated with forskolin plus potentiator P3; % fluorescence drop versus neutral controls | actives 0.36% (n = 350,000);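 active means mean added fluorescence quench of at least 8% versus neutral control, with both replicates also reaching 8%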;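 further: cells transiently co-express mutant CFTR-F508del with the halide-sensitive YFP; corrector assay measuring rescue of mutant channel to the surface after 24 h compound exposure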
S100A4 MyoIIA – inhibitors of S100A4-myosin IIA peptide binding, primary screen, biochemical, fluorescence polarization, TAMRA-MyoIIA peptide. actives 0.14% (n = 360,000). Protein S100-A4 (Homo sapiens), P26447. AID 652163, 2013. inhibition, % at 10.7 µM;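 active means mean inhibition of at least 70% across replicates, with every replicate also reaching that level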
Target sequence (P26447 whole entry, looked up): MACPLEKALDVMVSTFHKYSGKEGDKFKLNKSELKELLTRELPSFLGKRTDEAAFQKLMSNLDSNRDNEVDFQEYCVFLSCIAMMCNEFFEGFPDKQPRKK
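System – human S100A4 monomer protein, biochemical binding assay · Buffer or medium – Calcium-containing HEPES buffer, pH 7.2 · Timing – 5 min between mix addition and reading · Also added – TAMRA-labelled myosin IIA heavy-chain peptide probe, 5 nM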
Of the large screens only hits and unclear results are named; the others gave an inactive call; ! = not active in a repeat.

C[C@@H]1CCCCO[C@@H](CN(C)C(=O)c2ccccc2)[C@@H](C)CN([C@H](C)CO)C(=O)c2cc(NC(=O)CCC(F)(F)F)ccc2O1	none (no result: dFosB act)
CCCNC(=O)N1CC2(CCN(C(C)=O)CC2)c2c(n(C)c3cc(OC)ccc23)[C@@H]1CO	none (no result: dFosB act)
O=C(COC(=O)c1cccnc1Cl)c1ccc2c(c1)OCCO2	none
CC(C)Oc1ncnc2c1[nH]c1ccccc12	CFTR F508del cor 10.0
O=C(Nc1ccccc1F)N[C@@H]1CC[C@H](CCNC(=O)C2CCCCC2)O[C@H]1CO	S100A4 MyoIIA 90 (no result: dFosB act)
CC(C)(c1ccc(O)c([N+](=O)[O-])c1)c1ccc(O)c([N+](=O)[O-])c1	none
CC(C)c1nc(SCC(=O)c2ccc(F)cc2)c2ccccc2n1	FGF22 binding 43.1
O=C(COC(=O)c1ccc(S(=O)(=O)Nc2ccccc2)cc1)NCCC1=CCCCC1	FGF22 binding 43.6
COc1ccc(C#Cc2ccc([C@H]3[C@H]4CN(S(=O)(=O)c5ccccc5)CCCCN4[C@H]3CO)cc2)cc1	S100A4 MyoIIA 123.2 (no result: dFosB act)
O=C(CCCN1C(=O)/C(=C\c2cccs2)SC1=S)Nc1cc([N+](=O)[O-])ccc1O	dFosB act 26
CCNC(=O)C1(C)CCCN(C(=O)c2ccccc2Br)C1 (configuration not stated)	FGF22 binding 43 (no result: dFosB act)
Cc1cccc(-n2c(O)c(C=NCc3ccccn3)c3ccccc3c2=O)c1	none (no result: CFTR F508del cor)
C=C1C(=O)O[C@@H]2[C@H]1[C@@H](OC(=O)/C(C)=C/C)C/C(C)=C\C(=O)/C=C(\C)[C@@H]2O	CFTR F508del cor 9.7
Cc1csc(SCC(=O)Nc2ccccc2C)n1	none
C[C@@H]1CN([C@H](C)CO)C(=O)c2cc(C3=CCCC3)cnc2O[C@@H]1CN(C)S(C)(=O)=O	none (no result: dFosB act)
NCC1C2CCC(O2)C1CO (configuration not stated)	FGF22 binding 45 (no result: dFosB act)
CCNC(=O)OCc1cn(-c2ccccc2)nn1	FGF22 binding 44
CO[C@H]1CN(C)C(=O)c2cc(NS(=O)(=O)c3ccc(C)cc3)ccc2OC[C@H](C)N(C)C[C@H]1C	none (no result: dFosB act)
CN1/C(=C/C=C(C#N)C#N)C(C)(C)c2ccccc21	none
CC(C)NC(=O)N(C)C[C@@H]1Oc2ccc(NC(=O)Nc3ccc4c(c3)OCO4)cc2CC(=O)N([C@@H](C)CO)C[C@H]1C	none (no result: dFosB act)
CC(=O)Nc1ccc(C(=O)OCC(=O)NCCC2=CCCCC2)cc1	none
Cc1ccc(C(=O)OCC(=O)Nc2ccccc2)cc1NC(=O)c1ccco1	dFosB act 27 (no result: FGF22 binding, CFTR F508del cor, S100A4 MyoIIA)
CS(=O)(=O)N(CCc1ccccc1)CC(=O)NCc1ccncc1	none (no result: FGF22 binding, CFTR F508del cor)
COc1ccc(NC(=O)Nc2ccc3c(c2)[C@@H]2C[C@H](CC(=O)NCCc4ccccc4)O[C@@H](CO)[C@@H]2O3)cc1	none (no result: dFosB act)
O=C(Nc1cc(Cl)ccc1Cl)c1ccco1	none
CC(NCc1ccccc1O)c1ccccc1 (configuration not stated)	FGF22 binding 43
O=C(Nc1cccc(NC(=O)c2ccco2)c1)c1cccc(Br)c1	FGF22 binding 43
Cc1cc(C)n2nc(SC(C)C(=O)N3CCCC3)nc2n1 (configuration not stated)	none
CCCNC(=O)C[C@@H]1CC[C@@H]2[C@@H](COc3ccc(NC(=O)C4CCCC4)cc3C(=O)N2C)O1	none (no result: dFosB act)
O=C(C[C@@H]1CC[C@H](NC(=O)c2cccnc2)[C@@H](CO)O1)NCc1ccncn1	none (no result: dFosB act)
COCC#Cc1cnc2c(c1)C(=O)N([C@H](C)CO)C[C@@H](C)[C@H](CN(C)C(=O)c1ccc(F)cc1)O2	none (no result: dFosB act)
COc1ccc(S(=O)(=O)N(CC(=O)NCc2ccco2)c2ccccc2)cc1	none (no result: FGF22 binding, CFTR F508del cor, S100A4 MyoIIA)

Screening results: PubChem, Broad Institute
